Experimental data taken from ChEMBL document CHEMBL4364340, “Discovery of N-(1-Acryloylazetidin-3-yl)-2-(1H-indol-1-yl)acetamides as Covalent Inhibitors of KRASG12C” (ACS Med Chem Lett, 2019).
In brackets after ≈: the same amount, converted by molar mass.

Tests used:
[1] = tested on: GTPase KRas (Homo sapiens), P01116 [G12C]; assay: Inhibition of KRAS G12C mutant (unknown origin) at 10 uM incubated for 2 hrs in presence of GDP by rapidfire mass spectrometry analysis relative to control
In short: (§1)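 GDP-bound KRASG12C (2 μM) incubated with 10 μM compound. Intact-protein mass spectrometry quantifies relative % covalent adduct at Cys12 at the stated time point.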

[2] = tested on: GTPase KRas (Homo sapiens), P01116 [G12C]; assay: Inhibition of KRAS G12C mutant (unknown origin) at 10 uM incubated for 20 hrs in presence of GDP by rapidfire mass spectrometry analysis relative to control; in short: as §1
[3] = tested on: GTPase KRas (Homo sapiens), P01116 [G12C]; assay: Inhibition of KRAS G12C mutant (unknown origin) assessed as pseudo first order rate constant incubated for 0.02 to 20 hrs in presence of GDP by rapidfire mass spectrometry analysis
In short: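 GDP-bound KRASG12C (2 μM) with 10 μM compound. Intact-protein MS measures covalent adduct at Cys12 after 0.02, 0.2, 2 and 20 h. Conversions between 10% and 90% are converted to kobs/[I] (M–1 s–1) under pseudo-first-order kinetics.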

[4] = Half life of compound in phosphate buffer at pH 7.4 in presence of GSH by LC/MS analysis; type: physicochemical; settings: phosphate buffer with GSH
In short: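 Intrinsic thiol reactivity toward 5 mM glutathione. Half-life is taken from the rate at which parent compound disappears.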

GTPase KRas [5] = target: GTPase KRas (Homo sapiens, UniProt P01116, C118A/G12C); assay: Inhibition of GDP bound N terminal His-tagged KRAS G12C/C118A mutant (unknown origin) (1 to 169 residues) assessed as reduction in SOS-mediated guanine nucleotide exchange preincubated for 2 hrs followed by addition of SOS and GTP and measured after 1 hr by alphascreen assay
In short: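 Inhibitor preincubated with protein 2 h, then SOS1 and GTP added to exchange GTP into the nucleotide site. GTP loading read as proximity of RAF Ras-binding domain, which binds only active KRAS. IC50 from dose response.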

GTPase KRas [6] = target: GTPase KRas (Homo sapiens, UniProt P01116, G12C); assay: Inhibition of KRAS G12C mutant in human MIAPaCa2 cells assessed as reduction in EGF-induced ERK1/2 phosphorylation incubated for 4 hrs followed by EGF addition by luminescence based assay; type: cell-based
[7] = tested on: GTPase KRas (Homo sapiens), P01116 [G12C]; assay: Inhibition of KRAS G12C mutant (unknown origin) at 10 uM incubated for 0.2 hrs in presence of GDP by rapidfire mass spectrometry analysis relative to control; in short: as §1
[8] = tested on: GTPase KRas (Homo sapiens), P01116 [G12C]; assay: Inhibition of KRAS G12C mutant (unknown origin) at 10 uM incubated for 0.02 hrs in presence of GDP by rapidfire mass spectrometry analysis relative to control
In short: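 Intact-protein mass spectrometry of covalent adduct formation at Cys12 of GDP-bound KRASG12C. Test compound at 10 μM, with read-outs at 0.02, 0.2, 2 and 20 h. Values are the relative % of protein bound, measured directly under pseudo-first-order conditions. Earlier incubations in the paper used 2 μM protein.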

[9] = Solubility of compound in FASIIF measured after 72 hrs by HPLC; type: physicochemical; settings: FaSSIF
In short: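 Solubility in fasted-state simulated intestinal fluid, measured by HPLC after equilibration at room temperature for 72 h.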

MIA PaCa-2 = assay: Cytotoxicity against human MIAPaCa2 cells assessed as reduction in cell viability measured after 72 hrs by Celltiter-Glo luminescent cell viability assay; type: functional, cell-based; settings: MIA PaCa-2, 72 h
In short: (§2)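 Cell viability in MIA PaCa-2 (KRAS p.G12C) or A549 (KRAS p.G12S) cells, read by CellTiter-Glo luminescence.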

A549 = assay: Cytotoxicity against human A549 cells assessed as reduction in cell viability measured after 72 hrs by Celltiter-Glo luminescent cell viability assay; type: functional, cell-based; settings: A549, 72 h; in short: as §2
[10] = Intrinsic clearance in mouse liver microsomes at 1 uM measured after 30 mins in presence of NADPH by LC-MS analysis; type: ADME, Microsome; settings: read-out: CLH
[11] = Intrinsic clearance in rat liver microsomes at 1 uM measured after 30 mins in presence of NADPH by LC-MS analysis; type: ADME, Microsome; settings: read-out: CLH
[12] = Intrinsic clearance in human liver microsomes at 1 uM measured after 30 mins in presence of NADPH by LC-MS analysis; type: ADME, Microsome; settings: read-out: CLH
[13] = Hepatic intrinsic clearance in mouse hepatocytes assessed per 10^6 cells at 0.5 uM after 60 mins; type: ADME, cell-based, Hepatocyte; settings: read-out: CLH
In short: (§3)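 Intrinsic clearance in mouse, rat or human hepatocytes. Compound at 0.5 μM, 0.5 million cells/mL, incubated 60 min.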

[14] = Hepatic intrinsic clearance in rat hepatocytes assessed per 10^6 cells at 0.5 uM after 60 mins; type: ADME, cell-based, Hepatocyte; settings: read-out: CLH; in short: as §3
[15] = Hepatic intrinsic clearance in human hepatocytes assessed per 10^6 cells at 0.5 uM after 60 mins; type: ADME, cell-based, Hepatocyte; settings: read-out: CLH; in short: as §3
[16] = Plasma protein binding in mouse assessed as unbound fraction at 5 uM by ultracentrifugation method; type: ADME, cell-free
In short: (§4)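 Plasma protein binding measured by ultracentrifugation, compound at 5 μM.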

[17] = Plasma protein binding in rat assessed as unbound fraction at 5 uM by ultracentrifugation method; type: ADME, cell-free; in short: as §4
[18] = Plasma protein binding in human assessed as unbound fraction at 5 uM by ultracentrifugation method; type: ADME, cell-free; in short: as §4
[19] = Clearance in mouse at […]; type: ADME, organism-based; settings: in vivo
In short: (§5)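 Mouse and rat PK: single 1 mg/kg iv dose given in 100% DMSO, and 10 mg/kg po dose given in 1% Tween 80, 2% HPMC, 97% water.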

[20] = Volume of distribution at steady state in mouse at […]; type: ADME, organism-based; settings: in vivo; in short: as §5
[21] = Half-life in mouse at 10 mg/kg, po; type: ADME, organism-based; settings: in vivo; in short: as §5
[22] = Oral bioavailability in mouse at 10 mg/kg; type: ADME, organism-based; settings: in vivo; in short: as §5
[23] = Clearance in rat at […]; type: ADME, organism-based; settings: in vivo; in short: as §5
[24] = Volume of distribution at steady state in rat at […]; type: ADME, organism-based; settings: in vivo; in short: as §5
[25] = Half-life in rat at 10 mg/kg, po; type: ADME, organism-based; settings: in vivo; in short: as §5
[26] = Oral bioavailability in rat at 10 mg/kg; type: ADME, organism-based; settings: in vivo; in short: as §5

SMILES	inhibition [1] [%]	inhibition [2] [%]	K [3] [M⁻¹ s⁻¹]	half-life [4] [h]	IC50 (GTPase KRas [6]) [µM]	inhibition [7] [%]	inhibition [8] [%]	other results
C=CC(=O)N1CC(NC(=O)Cn2cc(C(=O)NCc3ccccc3)c3cc(Br)ccc32)C1	29	93	5	1.67	–	–	–	–
C=CC(=O)N1CC(NC(=O)COc2ccc(Br)cc2C(=O)N2CC=C(c3ccccc3)C2)C1	–	–	26	1.67	11.3	–	–	IC50 (GTPase KRas [5]): 2.78 µM
C=CC(=O)N1CC(NC(=O)Cn2c(C)c(C(=O)N3CCc4c(cccc4OC)C3)c3cc(Cl)ccc32)C1	100	100	69	1.67	3.55	34	–	–
C=CC(=O)N1CC(NC(=O)Cn2ccc3cc(Br)ccc32)C1	14	67	2	1.67	–	–	–	IC50 (GTPase KRas [5]): > 250 µM
C=CC(=O)N1CC(NC(=O)Cn2c(C)c(C(=O)N3CCc4c(cccc4OC)C3)c3cc(Br)cc(C)c32)C1	100	–	83	1.67	0.299	39	–	–
C=CC(=O)N1CC(NC(=O)Cn2cc(C(=O)N3CCc4ccccc4C3)c3cc(Br)ccc32)C1	100	100	308	1.67	–	100	0	–
C=CC(=O)N1CC(NC(=O)COc2ccc(Br)cc2)C1	–	–	0.3	–	–	–	–	–
C=CC(=O)N1CC(NC(=O)Cn2cc(C(=O)NCCc3ccccc3)c3cc(Br)ccc32)C1	59	100	12	1.67	–	–	–	–
C=CC(=O)N1CC(NC(=O)Cn2cc(C(=O)N3CCc4cc(Cl)ccc4C3)c3cc(Br)ccc32)C1	100	100	132	1.67	–	55	–	–
C=CC(=O)N1CC(NC(=O)Cn2c(C)c(C(=O)N3CCc4c(cccc4OC)C3)c3cc(Cl)cc(C)c32)C1	100	100	583	1.67	–	85	40	–
C=CC(=O)N1CC(NC(=O)Cn2c(C)c(C(=O)N3CCc4c(cccc4OC)C3)c3cc(Br)ccc32)C1	100	100	256	1.67	1.68	91	14	–
C=CC(=O)N1CC(NC(=O)Cn2cc(C(=O)N3CCc4cc(F)ccc4C3)c3cc(Br)ccc32)C1	100	100	326	1.67	–	86	–	–
C=CC(=O)N1CC(NC(=O)COc2ccc(Br)cc2NC(=O)c2cc(C)no2)C1	11	63	2	–	–	–	–	–
C=CC(=O)N1CC(NC(=O)Cn2cc(C(=O)N3CCc4c(cccc4OC)C3)c3cc(Br)cc(C)c32)C1	100	100	> 400	1.67	–	100	–	–
C=CC(=O)N1CC(NC(=O)Cn2c(C3CC3)c(C(=O)N3CCc4c(cccc4OC)C3)c3cc(Cl)cc(C)c32)C1	100	100	2640	1.33	–	94	69	solubility at 72 h [9]: 252 µM (≈ 141 µg/mL); IC50 (MIA PaCa-2): 0.067 µM; IC50 (A549): 9.33 µM; microsomal CLint at 1 µM [10]: 708 µL/min/mg; microsomal CLint at 1 µM [11]: 197 µL/min/mg; microsomal CLint at 1 µM [12]: 161 µL/min/mg; hepatocyte CLint at 0.5 µM [13]: 228 µL/min/1e6 cells; hepatocyte CLint at 0.5 µM [14]: 293 µL/min/1e6 cells; hepatocyte CLint at 0.5 µM [15]: 53 µL/min/1e6 cells; fraction unbound at 5 µM [16]: 0.02; fraction unbound at 5 µM [17]: 0.02; fraction unbound at 5 µM [18]: 0.04; CL/F [19]: 107 mL/min/kg; Vdss [20]: 2.9 L/kg; half-life [21]: 0.9 h; bioavailability [22]: 8%; CL/F [23]: 65 mL/min/kg; Vdss [24]: 2.6 L/kg; half-life [25]: 0.7 h; bioavailability [26]: < 1%
C=CC(=O)N1CC(NC(=O)Cn2cc(C(=O)N3CCc4c(cccc4OC)C3)c3cc(Br)ccc32)C1	100	100	230	1.67	11.4	92	13	–
C=CC(=O)N1CC(NC(=O)Cn2c(C3CC3)c(C(=O)N3CCc4c(cccc4OC)C3)c3cc(Br)ccc32)C1	100	–	549	1.67	0.604	90	35	–
C=CC(=O)N1CC(NC(=O)Cn2cc(C(=O)N3CCc4c(Cl)cccc4C3)c3cc(Br)ccc32)C1	100	100	188	1.67	–	67	–	–
C=CC(=O)N1CC(NC(=O)Cn2cc(C(=O)N(C)Cc3ccccc3)c3cc(Br)ccc32)C1	35	100	6	1.67	–	–	–	–
C=CC(=O)N1CC(NC(=O)Cn2cc(C(=O)N3CCc4c(F)cccc4C3)c3cc(Br)ccc32)C1	100	100	247	1.67	–	77	–	–
